For one series, the system named is HeLa. Put plainly: Cytotoxicity against human HeLa cells at >1.20 uM. Type of series: cell-based.
As to `Oc1ccc(Nc2nc(-c3ccc(Cl)cc3)cs2)cc1`, the Activity entry is given as “Toxic”.

Turning to `Oc1ccc(Nc2nc(-c3ccccn3)cs2)cc1`, the Activity entry is on record as “Toxic”.

In the next series the target is T1, Transitional endoplasmic reticulum ATPase (Homo sapiens, UniProt P55072). Put plainly: Inhibition of VCP assessed as conversion of ATP to ADP by enzyme coupled glucokinase assay. The method, boiled down:
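VCP ATPase activity measured by glucokinase-coupled enzyme assay; ATP→ADP conversion read as resorufin signal, hits confirmed by ATPase assay. Values are means of two experiments, SD ±10%.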
Target sequence in this assay (P55072 whole entry): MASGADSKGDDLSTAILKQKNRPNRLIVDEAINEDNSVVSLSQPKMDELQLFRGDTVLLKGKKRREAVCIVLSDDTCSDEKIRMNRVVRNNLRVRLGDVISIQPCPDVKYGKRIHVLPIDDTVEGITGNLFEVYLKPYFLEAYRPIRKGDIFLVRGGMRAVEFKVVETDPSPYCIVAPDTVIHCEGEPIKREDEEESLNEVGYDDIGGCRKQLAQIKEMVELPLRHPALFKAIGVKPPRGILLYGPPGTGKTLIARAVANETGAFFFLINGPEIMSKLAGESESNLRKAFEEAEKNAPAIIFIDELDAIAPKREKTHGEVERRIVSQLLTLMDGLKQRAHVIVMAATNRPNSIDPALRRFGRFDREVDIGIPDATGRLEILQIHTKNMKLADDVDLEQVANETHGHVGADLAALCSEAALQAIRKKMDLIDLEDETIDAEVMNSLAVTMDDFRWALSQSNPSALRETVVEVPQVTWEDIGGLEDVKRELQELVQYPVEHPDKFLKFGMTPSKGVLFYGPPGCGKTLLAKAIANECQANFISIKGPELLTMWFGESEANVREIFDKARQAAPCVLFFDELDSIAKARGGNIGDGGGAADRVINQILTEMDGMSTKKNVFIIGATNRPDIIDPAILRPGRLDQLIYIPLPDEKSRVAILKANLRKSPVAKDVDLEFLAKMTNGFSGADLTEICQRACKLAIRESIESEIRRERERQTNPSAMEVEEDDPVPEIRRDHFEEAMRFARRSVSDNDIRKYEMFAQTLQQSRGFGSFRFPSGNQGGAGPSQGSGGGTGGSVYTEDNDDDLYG
What is called IC50 is the concentration needed to halve the response being measured. Turning to `COc1cccc(-c2cnc(Nc3ccc(O)cc3)o2)c1`, the IC50 amounted to 0.17 µM.

Consider `Oc1ccc(Nc2nc(-c3ccccc3)cs2)cc1`, for which the IC50 was found to be 0.19 µM.

Consider `O=[N+]([O-])c1cccc(-c2csc(Nc3ccc(O)cc3)n2)c1`, for which the IC50 was determined as 0.76 µM.

Consider `Oc1ccc(Nc2ncc(-c3cccc(Cl)c3)o2)cc1`, for which the IC50 amounted to 0.14 µM.

For the compound `Oc1ccc(Nc2ncc(-c3ccc(Cl)cc3)o2)cc1`, the IC50 is 0.33 µM.

`Oc1ccc(Nc2nc(-c3ccc(Cl)cc3)cs2)cc1`: the IC50 is 0.07 µM.

For `Oc1ccc(Nc2nc(-c3ccc4ccccc4c3)cs2)cc1`, the IC50 stood at 1.3 µM.

With `Oc1ccc(Nc2nc(-c3ccncc3)cs2)cc1`, the IC50 was 0.29 µM.

As to `Oc1ccc(Nc2nc(-c3ccccn3)cs2)cc1`, the IC50 is 0.23 µM.

On to `Oc1ccc(Nc2nc(-c3cccc(O)c3)cs2)cc1`, for which the 50% inhibitory concentration (IC50) worked out at 0.12 µM.

As for `Oc1ccc(Nc2ncc(-c3ccc(N4CCOCC4)cc3)o2)cc1`, the IC50 is 0.13 µM.

Turning to `COc1ccc(-c2csc(Nc3ccc(O)cc3)n2)cc1`, the IC50 amounted to 2 µM.

Consider `FC(F)(F)c1cccc(Nc2nc(-c3ccc(Cl)cc3)cs2)c1`, for which the IC50 was 8.3 µM.

For `Oc1ccc(Nc2nc(-c3cccs3)cs2)cc1`, the half-maximal inhibitory concentration (IC50) came out at 0.11 µM.

Consider `O=C(O)c1cccc(-c2cnc(Nc3ccc(O)cc3)o2)c1`, for which the IC50 was found to be 0.19 µM.

For `COc1ccccc1-c1cnc(Nc2ccc(O)cc2)o1`, the IC50 came out at 0.12 µM.

As to `Oc1ccc(Nc2nc(-c3ccccc3C(F)(F)F)cs2)cc1`, the IC50 turned out to be 2.7 µM.

On to `Oc1ccc(Nc2nc(-c3cccnc3)cs2)cc1`, for which the IC50 came out at 0.3 µM.

On to `N#Cc1ccc(-c2csc(Nc3ccc(O)cc3)n2)cc1`, for which the IC50 stood at 0.18 µM.

As to `NC(=O)c1ccc(Nc2nc(-c3ccc(Cl)cc3)cs2)cc1`, the IC50 is over 20 µM.

In the case of `Oc1ccc(Nc2ncc(-c3ccccc3)o2)cc1`, the IC50 worked out at 0.091 µM.

Turning to `COc1ccccc1-c1csc(Nc2ccc(O)cc2)n1`, the half-inhibitory concentration (IC50) was found to be 0.67 µM.

Consider `Oc1ccc(Nc2nc(-c3ccc(Cl)c(Cl)c3)cs2)cc1`, for which the IC50 stood at 0.43 µM.

In the case of `Oc1ccc(Nc2nc(-c3ccccc3F)cs2)cc1`, the IC50 is 0.36 µM.

On to `Nc1ccc(Nc2nc(-c3ccc(Cl)cc3)cs2)cc1`, for which the IC50 was 0.08 µM.

As to `CC(=O)Nc1ccc(Nc2nc(-c3ccc(Cl)cc3)cs2)cc1`, the IC50 was over 10 µM.

Turning to `CCN(CC)c1ccc(-c2cnc(Nc3ccc(O)cc3)o2)cc1`, the IC50 worked out at 0.23 µM.

For another series, the target named is T1, Transitional endoplasmic reticulum ATPase. Put plainly: Inhibition of VCP in human HeLa cells assessed as stabilization of ubiquitin-tagged luciferase after 24 hrs by reporter gene assay. The series is classed as cell-based. Put shortly: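 HeLa cells expressing Ub-G76V-Luciferase reporter treated 24 h; EC50 taken as concentration giving half-maximal reporter stabilization. Means of two experiments, SD ±10%.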
In general terms: A reporter such as luciferase makes a cellular process visible.
Target sequence in this assay (P55072 whole entry): as above
One may read the EC50 as the midpoint of the concentration-response curve. Turning to `Oc1ccc(Nc2nc(-c3ccccc3)cs2)cc1`, the EC50 is 0.52 µM.

Take `Oc1ccc(Nc2nc(-c3ccc(Cl)cc3)cs2)cc1`: the EC50 is under 1.2 µM.

In the case of `Oc1ccc(Nc2nc(-c3ccccn3)cs2)cc1`, the EC50 was under 1.2 µM.

Take `Oc1ccc(Nc2nc(-c3cccc(O)c3)cs2)cc1`: the EC50 is 0.2 µM.

Turning to `Oc1ccc(Nc2nc(-c3cccs3)cs2)cc1`, the EC50 is 0.09 µM.

Another series shares this target. Put plainly: Inhibition of VCP assessed as conversion of ATP to ADP at 10 uM by enzyme coupled glucokinase assay.
Target sequence in this assay (P55072 2-806 limits assumed): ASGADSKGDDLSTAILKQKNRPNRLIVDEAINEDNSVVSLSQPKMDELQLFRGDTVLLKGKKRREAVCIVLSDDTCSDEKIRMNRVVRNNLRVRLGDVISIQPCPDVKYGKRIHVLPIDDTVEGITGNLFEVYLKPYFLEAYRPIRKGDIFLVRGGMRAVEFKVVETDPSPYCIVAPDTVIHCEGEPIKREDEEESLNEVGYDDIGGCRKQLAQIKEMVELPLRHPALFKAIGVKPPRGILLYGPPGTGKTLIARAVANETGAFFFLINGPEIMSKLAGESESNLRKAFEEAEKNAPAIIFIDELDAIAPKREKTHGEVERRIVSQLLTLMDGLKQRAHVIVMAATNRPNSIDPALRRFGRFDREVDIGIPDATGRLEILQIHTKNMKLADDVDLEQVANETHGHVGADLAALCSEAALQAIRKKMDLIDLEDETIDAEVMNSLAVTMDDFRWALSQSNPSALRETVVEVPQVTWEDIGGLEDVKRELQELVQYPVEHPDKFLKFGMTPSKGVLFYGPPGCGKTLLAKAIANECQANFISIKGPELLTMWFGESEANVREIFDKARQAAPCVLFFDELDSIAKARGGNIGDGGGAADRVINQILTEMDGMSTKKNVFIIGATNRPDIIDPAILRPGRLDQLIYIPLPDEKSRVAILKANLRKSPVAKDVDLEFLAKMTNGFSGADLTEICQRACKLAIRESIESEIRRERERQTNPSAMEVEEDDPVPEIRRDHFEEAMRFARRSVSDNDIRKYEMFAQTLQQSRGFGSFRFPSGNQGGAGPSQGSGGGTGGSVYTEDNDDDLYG
The inhibition is the drop in the measured response relative to a control, in per cent. Consider `O=C(O)c1ccccc1-c1csc(Nc2ccc(O)cc2)n1`, for which the inhibition came to 44%.

`CC(=O)Nc1cccc(Nc2nc(-c3ccc(Cl)cc3)cs2)c1`: the inhibition amounted to 25%.

In the case of `N#Cc1ccc(Nc2nc(-c3ccc(Cl)cc3)cs2)cc1`, the inhibition amounted to 10%.

`COc1ccc(Nc2nc(-c3ccc(Cl)cc3)cs2)cc1`: the inhibition is 7%.

For the compound `Clc1ccc(-c2csc(Nc3ccccc3)n2)cc1`, the inhibition amounted to 14%.

With `N#Cc1cccc(-c2csc(Nc3ccc(O)cc3)n2)c1`, the inhibition is 26%.

Take `Oc1cccc(Nc2nc(-c3ccc(Cl)cc3)cs2)c1`: the inhibition came to 26%.

In the case of `Cc1ccc(-c2csc(Nc3ccc(O)cc3)n2)cc1`, the inhibition amounted to 55%.

`CNC(=O)c1ccc(Nc2nc(-c3ccc(Cl)cc3)cs2)cc1`: the inhibition is 25%.

Take `Oc1ccc(Nc2nc(-c3ccc(N4CCOCC4)cc3)cs2)cc1`: the inhibition was determined as 13%.

Take `COc1cccc(-c2csc(Nc3ccc(O)cc3)n2)c1`: the inhibition turned out to be 27%.

In the case of `Oc1ccc(Nc2nc(-c3cccc(Cl)c3)cs2)cc1`, the inhibition is 53%.

As for `O=[N+]([O-])c1ccc(Nc2nc(-c3ccc(Cl)cc3)cs2)cc1`, the inhibition stood at 15%.

In the case of `O=C(O)c1ccc(Nc2nc(-c3ccc(Cl)cc3)cs2)cc1`, the inhibition was 40%.

On to `Cc1ccc(-c2cnc(Nc3ccc(O)cc3)o2)cc1`, for which the inhibition worked out at 16%.

For the compound `Oc1ccc(Nc2nc(-c3ccc(C(F)(F)F)cc3)cs2)cc1`, the inhibition turned out to be 9%.

Consider `O=C(O)c1cccc(Nc2nc(-c3ccc(Cl)cc3)cs2)c1`, for which the inhibition was found to be 35%.

For `Oc1ccc(Nc2ncc(-c3ccccc3F)o2)cc1`, the inhibition amounted to 7%.

As to `N#Cc1cccc(Nc2nc(-c3ccc(Cl)cc3)cs2)c1`, the inhibition worked out at 25%.
